Experimental data published in ChEMBL document CHEMBL4041524, “Synthesis and Characterization of a Novel γ-Aminobutyric Acid Type A (GABAA) Receptor Ligand That Combines Outstanding Metabolic Stability, Pharmacokinetics, and Anxiolytic Efficacy” (J Med Chem, 2016).
Calls of active or inactive are those of the source. No cut-off for these calls is given here.

What was measured:
Liver [1] = test: Metabolic stability in human liver microsomes assessed as compound remaining at 4 uM measured after 30 mins in presence of NADPH by LC-MS/MS analysis; type: ADME, microsome; settings: 0.5 h
In short: (§1)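 Human, mouse or rat liver microsomes were incubated with compound at 4 μM final for 30 min at 37 °C (n = 1). Percent of parent remaining was quantified by LC-MS/MS.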

Liver [2] = test: Metabolic stability in mouse liver microsomes assessed as compound remaining at 4 uM measured after 30 mins in presence of NADPH by LC-MS/MS analysis; type: ADME, microsome; settings: 0.5 h; in short: as §1
Liver [3] = test: Metabolic stability in rat liver microsomes assessed as compound remaining at 4 uM measured after 30 mins in presence of NADPH by LC-MS/MS analysis; type: ADME, microsome; settings: 0.5 h; in short: as §1
[4] = Cytotoxicity against HEK293T cells assessed as viable cells measured after 18 hrs by CellTiter-Glo assay; type: cell-based, HEK-293T; settings: human, read-out: LD50
In short: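 HEK293T cells were exposed to compound for 18 h (n = 4). Viable cells were quantified with CellTiter-Glo, and LD50 was derived.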

[5] = Total plasma concentration in Sprague-Dawley rat at 10 mg/kg, po measured after 15 mins by LC-MS/MS analysis; type: ADME, organism-based
In short: (§2)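 Sprague-Dawley rats (n = 3 per time point) were given 10 mg/kg p.o. Total plasma concentrations were taken at 15, 30, 60 and 120 min. Brain levels of the dosed ligand and of the carboxylic acid metabolite were taken at 60 or 120 min.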

[6] = Total plasma concentration in Sprague-Dawley rat at 10 mg/kg, po measured after 30 mins by LC-MS/MS analysis; type: ADME, organism-based; in short: as §2
[7] = Total plasma concentration in Sprague-Dawley rat at 10 mg/kg, po measured after 60 mins by LC-MS/MS analysis; type: ADME, organism-based; in short: as §2
[8] = Total plasma concentration in Sprague-Dawley rat at 10 mg/kg, po measured after 120 mins by LC-MS/MS analysis; type: ADME, organism-based; in short: as §2
[9] = Drug uptake in Sprague-Dawley rat brain at 10 mg/kg, po measured after 120 mins by LC-MS/MS analysis; type: ADME, organism-based; settings: read-out: Drug uptake; in short: as §2
Brain = test: Drug metabolism in Sprague-Dawley rat brain assessed as (E)-8-ethynyl-6-(pyridin-2-yl)-4H-benzo[f]imidazo[1,5-a][1,4]diazepine-3-carboxylic acid formation at 10 mg/kg, po measured after 120 mins by LC-MS/MS analysis; type: ADME, organism-based; settings: in vivo, 2 h; in short: as §2
Mus musculus [10] = test: Anxiolytic-like activity in Swiss Webster mouse marble burying model of anxiety assessed as suppression of marble burying activity at 30 mg/kg, ip administered 30 mins prior to test relative to vehicle-control; type: functional, organism-based
In short: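 Male NIH Swiss Webster mice (n = 10) received vehicle or compound at 10 or 30 mg/kg i.p. 30 min before marble burying testing. Sedation-like behaviour was noted by observation. Analysis was ANOVA with Dunnett's test vs vehicle.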

Mus musculus [11] = test: Toxicity in Swiss mouse assessed as change in motor coordination by measuring number of falls from the rotating rod at 10 mg/kg, ip administered 30 mins prior to testing measured for 2 mins by rotarod test relative to control; type: organism-based; settings: in vivo
In short: (§3)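 The same mice used for marble burying were placed on a rotarod at 4 r.p.m. for 2 min. No fall was scored success, one fall partial, and two falls failure.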

Mus musculus [12] = test: Toxicity in Swiss mouse assessed as change in motor coordination by measuring number of falls from the rotating rod at 30 mg/kg, ip administered 30 mins prior to testing measured for 2 mins by rotarod test relative to control; type: organism-based; settings: in vivo; in short: as §3
[13] = target: T1, GABA-A receptor; alpha-2/beta-3/gamma-2 (Homo sapiens) (UniProt P18507+P28472+P47869); test: Modulation of recombinant GABA alpha2beta3gamma2 receptor (unknown origin) expressed in Xenopus laevis oocytes assessed as change in GABA-induced EC(3 to 6) current at 100 nM by two-electrode voltage clamp assay; type: cell-based
In short: (§4)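 Xenopus laevis oocytes expressing α1, α2, α3 or α5 β3γ2 GABAARs were recorded by two-electrode voltage clamp. Modulation of the GABA EC3-6 current (taken as 100%) was tested at 100 nM, 1 μM and 10 μM in the same cells. Values are mean ± SEM, n = 3–4.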

[14] = target: T2, GABA-A receptor; alpha-3/beta-3/gamma-2 (Homo sapiens) (UniProt P18507+P28472+P34903); test: Modulation of recombinant GABA alpha3beta3gamma2 receptor (unknown origin) expressed in Xenopus laevis oocytes assessed as change in GABA-induced EC(3 to 6) current at 100 nM by two-electrode voltage clamp assay; type: cell-based; in short: as §4
[15] = target: T3, GABA-A receptor; alpha-1/beta-3/gamma-2 (Homo sapiens) (UniProt P14867+P18507+P28472); test: Modulation of recombinant GABA alpha1beta3gamma2 receptor (unknown origin) expressed in Xenopus laevis oocytes assessed as change in GABA-induced EC(3 to 6) current at 1 uM by two-electrode voltage clamp assay; type: cell-based; in short: as §4
[16] = target: T1, GABA-A receptor; alpha-2/beta-3/gamma-2 (Homo sapiens); test: Modulation of recombinant GABA alpha2beta3gamma2 receptor (unknown origin) expressed in Xenopus laevis oocytes assessed as change in GABA-induced EC(3 to 6) current at 1 uM by two-electrode voltage clamp assay; type: cell-based; in short: as §4
[17] = target: T2, GABA-A receptor; alpha-3/beta-3/gamma-2 (Homo sapiens); test: Modulation of recombinant GABA alpha3beta3gamma2 receptor (unknown origin) expressed in Xenopus laevis oocytes assessed as change in GABA-induced EC(3 to 6) current at 1 uM by two-electrode voltage clamp assay; type: cell-based; in short: as §4
[18] = target: T4, GABA-A receptor; alpha-5/beta-3/gamma-2 (Homo sapiens) (UniProt P18507+P28472+P31644); test: Modulation of recombinant GABA alpha5beta3gamma2 receptor (unknown origin) expressed in Xenopus laevis oocytes assessed as change in GABA-induced EC(3 to 6) current at 1 uM by two-electrode voltage clamp assay; type: cell-based; in short: as §4
[19] = target: T3, GABA-A receptor; alpha-1/beta-3/gamma-2 (Homo sapiens); test: Modulation of recombinant GABA alpha1beta3gamma2 receptor (unknown origin) expressed in Xenopus laevis oocytes assessed as change in GABA-induced EC(3 to 6) current at 10 uM by two-electrode voltage clamp assay; type: cell-based; in short: as §4
[20] = target: T1, GABA-A receptor; alpha-2/beta-3/gamma-2 (Homo sapiens); test: Modulation of recombinant GABA alpha2beta3gamma2 receptor (unknown origin) expressed in Xenopus laevis oocytes assessed as change in GABA-induced EC(3 to 6) current at 10 uM by two-electrode voltage clamp assay; type: cell-based; in short: as §4
[21] = target: T2, GABA-A receptor; alpha-3/beta-3/gamma-2 (Homo sapiens); test: Modulation of recombinant GABA alpha3beta3gamma2 receptor (unknown origin) expressed in Xenopus laevis oocytes assessed as change in GABA-induced EC(3 to 6) current at 10 uM by two-electrode voltage clamp assay; type: cell-based; in short: as §4
[22] = target: T4, GABA-A receptor; alpha-5/beta-3/gamma-2 (Homo sapiens); test: Modulation of recombinant GABA alpha5beta3gamma2 receptor (unknown origin) expressed in Xenopus laevis oocytes assessed as change in GABA-induced EC(3 to 6) current at 10 uM by two-electrode voltage clamp assay; type: cell-based; in short: as §4
Rattus norvegicus = test: Anxiolytic like activity in water-deprived Sprague-Dawley rat assessed as increase in water drinking time during punished period at 30 mg/kg, po administered 30 prior to testing by Vogel conflict test relative to vehicle control; type: functional
In short: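 Water-deprived male Sprague-Dawley rats (n = 6–8) drank during unpunished and punished periods, with licking suppressed by mild shock in punished periods. Compounds were given 30 min before testing. Analysis was ANOVA with Dunnett's test.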

[23] = target: T3, GABA-A receptor; alpha-1/beta-3/gamma-2 (Homo sapiens); test: Modulation of recombinant GABA alpha1beta3gamma2 receptor (unknown origin) expressed in Xenopus laevis oocytes assessed as change in GABA-induced EC(3 to 6) current by two-electrode voltage clamp assay; type: cell-based; in short: as §4
[24] = target: T1, GABA-A receptor; alpha-2/beta-3/gamma-2 (Homo sapiens); test: Modulation of recombinant GABA alpha2beta3gamma2 receptor (unknown origin) expressed in Xenopus laevis oocytes assessed as change in GABA-induced EC(3 to 6) current by two-electrode voltage clamp assay; type: cell-based; in short: as §4
[25] = target: T2, GABA-A receptor; alpha-3/beta-3/gamma-2 (Homo sapiens); test: Modulation of recombinant GABA alpha3beta3gamma2 receptor (unknown origin) expressed in Xenopus laevis oocytes assessed as change in GABA-induced EC(3 to 6) current by two-electrode voltage clamp assay; type: cell-based; in short: as §4
[26] = target: T4, GABA-A receptor; alpha-5/beta-3/gamma-2 (Homo sapiens); test: Modulation of recombinant GABA alpha5beta3gamma2 receptor (unknown origin) expressed in Xenopus laevis oocytes assessed as change in GABA-induced EC(3 to 6) current by two-electrode voltage clamp assay; type: cell-based; in short: as §4

Question: With `C#Cc1ccc2c(c1)C(c1ccccn1)=NCc1c(C(=O)OCC)ncn1-2` as the compound, how does the Stability (Liver [1]) read?
Answer: 86%

Question: What about the Stability (Liver [2]) of the same compound?
Answer: 57%

Question: And the Stability (Liver [3])?
Answer: 58%

Question: What about the CC50 at 18 h [4] of the same compound?
Answer: > 100 µM

Question: And the concentration at 0.25 h [5]?
Answer: < 12.2 nM

Question: What about the concentration at 0.5 h [6] of the same compound?
Answer: < 12.2 nM

Question: What about the concentration at 1 h [7] of the same compound?
Answer: < 12.2 nM

Question: And the concentration at 2 h [8]?
Answer: < 12.2 nM

Question: And the concentration at 2 h [9]?
Answer: < 12.2 nM

Question: And the Drug metabolism (Brain)?
Answer: 10 nM

Question: What about the Activity (Mus musculus [10]) of the same compound?
Answer: Active

Question: And the Activity (Mus musculus [11])?
Answer: Toxic

Question: And the Activity (Mus musculus [12])?
Answer: Toxic

Question: What about the Activity [13] of the same compound?
Answer: 111%

Question: And the Activity [14]?
Answer: 119%

Question: And the Activity [15]?
Answer: 147%

Question: And the Activity [16]?
Answer: 207%

Question: What about the Activity [17] of the same compound?
Answer: 195%

Question: And the Activity [18]?
Answer: 134%

Question: And the Activity [19]?
Answer: 178%

Question: And the Activity [20]?
Answer: 244%

Question: And the Activity [21]?
Answer: 305%

Question: And the Activity [22]?
Answer: 158%

Question: What about the Activity (Rattus norvegicus) of the same compound?
Answer: inactive

Question: And the Activity [23]?
Answer: Dose-dependent effect

Question: And the Activity [24]?
Answer: Dose-dependent effect

Question: And the Activity [25]?
Answer: Dose-dependent effect

Question: What about the Activity [26] of the same compound?
Answer: Dose-dependent effect
